In the library only some 4.8% were active in any assay of this set; here they are far more common.
GRIN3A LBD mod: binders of NR3A ligand-binding domain, primary screen, biophysical, differential scanning fluorimetry, uHTS; NR3A LBD differential scanning fluorimetry, Tm shift; 0% = protein alone, 100% = glycine-bound protein; Tm shift relative to glycine control, % at 25 µM; 2.5% of 340,000 active; Glutamate receptor ionotropic, NMDA 3A (GRIN3A) ligand-binding domain;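 active = melting temperature shift of at least 10% of the positive control shift, at one fixed dose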
UCH37 DUB inh: inhibitors of human UCH37 deubiquitinase, primary screen, biochemical, Ub-AMC cleavage, fluorescence; Ubiquitin carboxyl-terminal hydrolase isozyme L5 (Homo sapiens), Q9Y5K5; purified proteasome/UCH37; inhibition, % (no concentration beside the values); 0.33% of 330,000 active;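 active = mean inhibition over replicate wells above about 20%, limit read from the data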;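 note: 0% = compound-free wells with enzyme and 100% = wells lacking proteasome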
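Reagent: Ub-AMC substrate; assay system: Proteasome-associated human UCH37 deubiquitinase; controls: no-proteasome and no-compound wells; read-out: % inhibition of Ub-AMC cleavage fluorescence; timing: 30 min preincubation with enzyme, 25 min cleavage at room temperature; signal: AMC fluorescence from Ub-AMC cleavage, excitation 355 nm, emission 460 nm; buffer or medium: Tris-HCl pH 7.4 plus ovalbumin, ATP-MgCl2, DTT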
PAFAH2 inh: PAFAH2 enzyme inhibitors, primary screen, biochemical, fluorescence polarization, human; recombinant PAFAH2, FP-rhodamine activity probe; inhibition, % at 3.39 µM; 0.99% of 340,000 active; AID 492956, 2010;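 active = inhibition above the mean over all tested compounds plus 3 SD, cut at about 30% in these data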;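 note: inhibitors block probe labeling of enzyme so polarization drops; 0% = enzyme with DMSO and 100% = wells lacking PAFAH2 protein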
pPAFAH FP inh: pPAFAH enzyme inhibitors, primary screen, biochemical, fluorescence polarization, human; Platelet-activating factor acetylhydrolase (Homo sapiens), Q13093; recombinant pPAFAH, FP-rhodamine probe fluorescence polarization; inhibition, % at 3.39 µM; 1.5% of 330,000 active;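 active = inhibition above the mean inhibition across the screen plus 3 SD, cut at about 25% in these data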;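 note: inhibitors block binding of the rhodamine activity-based probe so polarization drops; 0% = enzyme with DMSO and 100% = wells lacking pPAFAH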
Target sequence (Q13093 whole entry, looked up): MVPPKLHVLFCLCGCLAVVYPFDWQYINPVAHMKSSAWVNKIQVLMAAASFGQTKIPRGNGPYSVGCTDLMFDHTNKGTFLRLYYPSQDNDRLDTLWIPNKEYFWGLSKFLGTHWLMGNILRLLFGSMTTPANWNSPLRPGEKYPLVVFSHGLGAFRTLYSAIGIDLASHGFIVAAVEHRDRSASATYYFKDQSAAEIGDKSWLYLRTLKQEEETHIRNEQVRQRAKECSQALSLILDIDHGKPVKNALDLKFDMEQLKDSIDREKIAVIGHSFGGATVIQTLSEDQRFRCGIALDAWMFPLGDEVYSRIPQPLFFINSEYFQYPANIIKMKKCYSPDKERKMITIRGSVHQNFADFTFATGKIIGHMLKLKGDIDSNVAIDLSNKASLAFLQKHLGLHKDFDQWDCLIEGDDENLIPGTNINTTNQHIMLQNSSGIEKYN
PAFAH1B2 FP inh: PAFAH1B2 enzyme inhibitors, primary screen, biochemical, fluorescence polarization, human; Platelet-activating factor acetylhydrolase IB subunit alpha2 (Homo sapiens), P68402; recombinant PAFAH1B2, FP-rhodamine activity probe; inhibition, % at 3.39 µM; 1.2% of 340,000 active; AID 492953, 2010;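 active = inhibition above the mean of all tested compounds plus 3 SD, cut at about 24% in these data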;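 note: 0% = enzyme with DMSO and 100% = wells lacking PAFAH1B2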
Target sequence (P68402 whole entry, looked up): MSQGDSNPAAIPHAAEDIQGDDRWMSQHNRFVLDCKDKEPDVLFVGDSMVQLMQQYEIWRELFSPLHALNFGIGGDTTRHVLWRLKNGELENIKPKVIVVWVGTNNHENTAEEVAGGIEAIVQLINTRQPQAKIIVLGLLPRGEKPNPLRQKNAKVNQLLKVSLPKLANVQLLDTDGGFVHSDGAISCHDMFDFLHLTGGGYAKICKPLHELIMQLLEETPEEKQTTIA
PAFAH1B3 inh: PAFAH1B3 enzyme inhibitors, primary screen, biochemical, fluorescence polarization, human; Platelet-activating factor acetylhydrolase IB subunit alpha1 (Homo sapiens), Q15102; recombinant PAFAH1B3, FP-rhodamine probe; inhibition, % at 3.39 µM; 0.28% of 340,000 active;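 active = inhibition above the screen-wide average of all tested compounds plus 3 SD, cut at about 25% in these data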;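 note: 0% = enzyme with DMSO only and 100% = wells lacking PAFAH1B3 protein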
Active calls of the source: *; nt = no result given.

SMILES	GRIN3A LBD mod	UCH37 DUB inh	PAFAH2 inh	pPAFAH FP inh	PAFAH1B2 FP inh	PAFAH1B3 inh
NS(=O)(=O)c1ccc(N/N=C/c2cn(-c3ccccc3)nc2-c2cccs2)cc1	34*	nt	-16	-8	-4	-6
COc1ccc(C=NNC2=NS(=O)(=O)c3ccccc32)cc1	nt	15	nt	nt	nt	nt
COc1ccc(NC(=O)C#Cc2ccccc2)cc1	10*	2	7	3	8	4
C/C(=N\Nc1nc(-c2ccccc2O)nc2ccccc12)c1ccccc1	13*	nt	3	-3	1	4
COc1ccc(S(=O)(=O)NN=C(C)c2ccncc2)cc1	nt	5	nt	nt	nt	nt
CCOc1cc(C=NNc2nnc(C)n2N)ccc1O	nt	6	nt	nt	nt	nt
O=C(NCCc1nc2ccccc2[nH]1)c1cc([N+](=O)[O-])cc([N+](=O)[O-])c1	11*	1	4	5	4	8
O=C(COc1ccc(C=NNC(=O)c2ccncc2)cc1)Nc1cccc([N+](=O)[O-])c1	nt	3	nt	nt	nt	nt
O=C(Cc1ccc(S(=O)(=O)N2CCOCC2)s1)Nc1cc(C(F)(F)F)cc(C(F)(F)F)c1	17*	4	-10	-5	-6	-3
Cc1ccc(C)c(NC(=O)CSc2sc3c(O)cc(=O)[nH]c3c2C#N)c1	-5	4	18	18	4	10
CC1=Nc2ccccc2C1=Cc1sc(Nc2ccc(C)cc2)nc1O	nt	5	nt	nt	nt	nt
CC(=O)c1ccc(OCC(=O)Nc2ccc(N3CCCCC3)cc2)cc1	-6	1	1	1	6	9
CC(=NNC(=O)C1CC1)c1ccc(Cl)cc1	nt	3	nt	nt	nt	nt
CC(=NNC(=O)CNC(=O)c1cccnc1)c1ccc([N+](=O)[O-])cc1	nt	7	nt	nt	nt	nt
Cn1c(C(=O)NCc2cccs2)cc2c(=O)n(C)c3ccccc3c21	0	2	5	-5	3	9
c1ccc(N2CC3COc4ccccc4C3=N2)cc1 (stereo not given)	17*	nt	5	nt	3	11
COc1ccc(C(=O)NC(=O)COC(=O)c2ccc3ncsc3c2)cc1	nt	nt	nt	-3	nt	nt
CCOC(=O)c1ccccc1OCc1cc(C=Nn2cncn2)ccc1OC	nt	1	nt	nt	nt	nt
COc1oc(C(=O)NC2CCCCC2)c(-c2ccc(Cl)cc2)c1S(=O)(=O)c1ccccc1	-4	nt	5	nt	32*	-1
CCOc1ccc(C(F)(F)F)cc1NC(=O)COc1ccc(C(F)(F)F)cc1[N+](=O)[O-]	1	1	-8	-1	-6	15
O=C(Nc1cccc(S(=O)(=O)NC2=NCCC2)c1)c1cn(-c2ccccc2)nc1-c1ccc(F)cc1	12*	6	-32	-10	-26	-35
CCOC(=O)Cc1csc(NC(=O)c2cccc(OC)c2)n1	1	5	-4	1	5	4
O=C(CNC(=O)C1COc2ccccc2O1)NN=Cc1ccc(O)cc1O (stereo not given)	nt	-5	nt	nt	nt	nt
Cc1ccc(C)c(SCC(=O)OCC(=O)Nc2ccc(S(=O)(=O)N3CCOCC3)cc2)c1	10	0	2	26*	6	8
O=c1c2cc(N3CCOCC3)ccc2[nH]c(=S)n1Cc1ccco1	-4	-50	9	19	2	2
SMILES	GRIN3A LBD mod	UCH37 DUB inh	PAFAH2 inh	pPAFAH FP inh	PAFAH1B2 FP inh	PAFAH1B3 inh
CN(c1cccc(NC(=O)CN(c2ccc(C34CC5CC(CC(C5)C3)C4)cc2)S(C)(=O)=O)c1)S(C)(=O)=O	30*	1	-28	-15	-14	-23
Cc1ccc(Nc2nc(COC(=O)COc3ccc(C=O)cc3)cs2)cc1	10*	3	-4	25	2	5
O=C(N/N=C/c1ccc(-c2cccc([N+](=O)[O-])c2)o1)c1ccc([N+](=O)[O-])cc1	3	nt	-2	11	3	0
Cc1ccc(CNC(=O)c2cc(-c3ccccc3)n(Cc3cc(C)no3)n2)cc1	2	24*	3	5	4	11
O=C(CCl)N1CCN2C(=O)c3ccccc3C12c1ccc(Cl)cc1 (stereo not given)	2	5	2	-1	4	10
CN(C)C=Nc1c(C(=O)NCc2ccccc2)nnn1Cc1ccccc1	nt	3	nt	nt	nt	nt
CC(=O)c1ccc(NC(=O)CSC2=NS(=O)(=O)c3cc(Cl)ccc3N2)cc1	12*	6	-2	-7	4	7
CC(=O)Nc1ccc(Nc2ncnc3c2cnn3-c2cccc(C)c2)cc1	22*	-25	2	9	2	0
CS(=O)(=O)c1ccc2nc(NC(=O)c3ccc(Cl)cc3)sc2c1	8	nt	-5	6	-1	9
CC(=O)Nc1ccc(C(=O)NCCc2ccccc2)cc1	16*	7	6	1	4	-2
CCc1ccc(S(=O)(=O)NN=C(C)c2ccncc2)cc1	nt	3	nt	nt	nt	nt
COc1cc(/C=C/C(=O)OCC(=O)NC2CCCCCCC2)ccc1O	-4	-4	76*	27*	5	-8
O=C(NCCc1c[nH]c2ccccc12)c1ccc2c(c1)OCO2	22*	3	11	1	2	6
CC(C)c1ccc(C=NNc2ccc(C(=O)O)cc2)cc1	nt	7	nt	nt	nt	nt
Cc1ccc(NS(=O)(=O)c2ccc3c(c2)NC(=O)CCS3)c(Cl)c1	2	2	8	6	4	-1
CC(=NNC(=O)c1c[nH]c2ccccc12)c1ccco1	nt	5	nt	nt	nt	nt
Cn1cccc1C(=O)NC(=O)COC(=O)c1ccc(S(C)(=O)=O)cc1	0	nt	-1	2	2	8
O=C(CS(=O)(=O)c1c[nH]c2ccccc12)Nc1ccc(F)cc1	13*	nt	-7	2	10	5
COCC(=O)Nc1sc2c(c1C(=O)OC)CCCC2	-1	-6	5	6	2	4
CCOc1ccc(NC(=O)c2ccc(NS(=O)(=O)c3cccs3)cc2)cc1	24*	3	11	6	0	-2
CNC(=O)Cc1csc2ccc(C)cc12	14*	3	1	-7	6	3
CCOC(=O)C1CCN(CC(O)COCc2ccc(Cl)cc2)CC1 (stereo not given)	-1	3	0	3	3	1
COC(=O)c1ccc(NC(=O)Nc2ccc(OC)c(OC)c2)cc1	21*	1	-5	4	4	4
O=C(CCNC(=O)c1ccccc1Cl)Nc1ccc(Br)c(C(F)(F)F)c1	0	24*	3	0	3	2

Assay outcomes: PubChem BioAssay, several laboratories
